Measured values taken from article PMC10077566 (ACS Omega, 2023).

Assays:
FABP3 (U-87-MG cells) = FABP3 (U-87-MG cells) (Homo sapiens, UniProt P05413); assay: FABP3-mediated internalization, antibody labeling and FACS; format: cell-based; conditions: serum-free, 10 μM, FACS, Coralite 594-conjugated FABP3 antibody
In short: (§1)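 Cells were kept in serum-free neuronal basal medium with B27 and seeded at 1×10^4 cells/well in 6-well plates, then left to spread for 4 h at 37 °C, 5% CO2. They were incubated with Coralite 594-conjugated anti-FABP3 mouse antibody, then with the test compound (10 μM) for 24 h. Cells were trypsinized, pelleted at […] for 5 min, resuspended in FACS buffer and filtered. Flow cytometry used 582 nm excitation.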

FABP3 (U-138-MG cells) = FABP3 (U-138-MG cells) (Homo sapiens, UniProt P05413); assay: as above; format: cell-based; conditions: serum-free, 10 μM, FACS, Coralite 594-conjugated FABP3 antibody
In short: as §1

primary mouse neurons = assay: MTT cytotoxicity / cell viability, noncancer cells; format: cell-based; conditions: 24 h, n = 3
In short: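 Primary mouse neurons were grown in serum-free DMEM/F12-based neural medium with L-glutamine, HEPES, penicillin/streptomycin and supplement. They were plated at 1×10^4 cells/well and allowed to spread for 24 h at 37 °C, 5% CO2, then treated with the test compound at 2 or 10 μM for 24 h. MTT was added for 4 h, then solubilizing solution for 4 h. Absorbance was read at 560 and 590 nm. Runs were in triplicate, with Student's t tests.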

U-87-MG spheroids = assay: Calcein-AM spheroid viability assay; format: cell-based, human; conditions: 10 μM, 24 h; six-day old spheroids, 10000 cells/well
In short: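 Six-day-old U-87-MG spheroids seeded at 10000 cells/well in U-bottom low-attachment 24-well plates from monolayers grown to 70% confluence, in serum-free B27 neuronal basal medium or FBS-supplemented EMEM, with medium changed every 3 days. Exposed to the test compound at 10 μM for 24 h, moved to a fresh plate, washed three times with assay buffer, then stained with 3 μM Calcein-AM for 1 h at 37 °C. Imaged by fluorescence.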

U-87-MG cells = assay: Annexin V FITC-propidium iodide apoptosis assay, FACS; format: cell-based, human; conditions: Annexin V FITC/PI quadrant

Sequence of FABP3 (U-138-MG cells) (P05413 whole entry): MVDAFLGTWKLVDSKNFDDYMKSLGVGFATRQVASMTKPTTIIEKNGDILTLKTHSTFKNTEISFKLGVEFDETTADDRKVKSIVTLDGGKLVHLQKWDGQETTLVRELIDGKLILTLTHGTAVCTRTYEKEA
Sequence of FABP3 (U-87-MG cells) (P05413 whole entry): as above

Compound | FABP3-mediated internalization (FABP3 (U-87-MG cells)) | FABP3-mediated internalization (FABP3 (U-138-MG cells)) | cell viability (primary mouse neurons; 2 μM) [%] | cell viability (primary mouse neurons; 10 μM) [%] | spheroid viability, Calcein-AM fluorescence (U-87-MG spheroids) | necrotic cells (U-87-MG cells; 2 μM) [%] | necrotic cells (U-87-MG cells; 10 μM) [%]
ACGLSGLCVAK [A-COOP-K] | did not show internalization | did not show internalization |  |  |  |  | 
COc1cccc2c1C(=O)c1c(O)c3c(c(O)c1C2=O)C[C@@](O)(C(=O)CO)C[C@@H]3O[C@H]1C[C@H](N)[C@H](O)[C@H](C)O1 [DOX, doxorubicin] |  |  | 49.3 | 27.2 | scattered viable cells were seen throughout the spheroid | 7.2 | 24
